Reference: ChEMBL document CHEMBL1938300 (Bioorg Med Chem, 2011)
Converted amounts (≈) assume the structure as drawn.

What was measured:
[1] = Solubility of the compound; format: physicochemical
[2] = Volume of distribution in Sprague-Dawley rat by HPLC; format: ADME, organism-based; details: in vivo
Procedure, shortened: (§1)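 Rat IV pharmacokinetics: male Sprague-Dawley, n=3, 1 mg/kg tail-vein dose in 3% DMSO/30% Solutol/67% PBS; plasma over 0.083–6 h quantified by HPLC-MS/MS; parameters estimated per rat by non-compartmental analysis.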

[3] = test system: Rattus norvegicus; assay: AUC in Sprague-Dawley rat at 5 mg/kg, po by HPLC; format: ADME, organism-based, Plasma; set-up: dose 5 mg/kg, route oral; details: in vivo
[4] = test system: Rattus norvegicus; assay: AUC in Sprague-Dawley rat at 1 mg/kg, iv by HPLC; format: ADME, organism-based, Plasma; set-up: dose 1 mg/kg, route intravenous; details: in vivo
[5] = Oral bioavailability Sprague-Dawley rat at 5 mg/kg by HPLC; format: ADME, organism-based; details: in vivo
Procedure, shortened: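 Male Sprague-Dawley rats (n=3/group) given 1 mg/kg IV (DMSO/Solutol/PBS) or, after overnight fast, 5 mg/kg oral gavage in PEG400; plasma by HPLC-MS/MS; F% = dose-normalised oral AUC0-∞ divided by IV AUC0-∞, times 100.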

[6] = Clearance in Sprague-Dawley rat by HPLC; format: ADME, organism-based; details: in vivo; procedure, shortened: as §1
[7] = Half life in Sprague-Dawley rat liver microsomes; format: ADME, Microsome
[8] = Solubility of the compound at pH 7.4; format: physicochemical; details: buffer

| solubility [1] | Vd [2] | AUC [3] | AUC [4] | bioavailability [5] | clearance [6] | half-life [7] | solubility [8] | Structure (SMILES) |
| --- | --- | --- | --- | --- | --- | --- | --- | --- |
| 21 µg/mL (≈ 43.5 µM) | 0.5 L/kg | 46 ng·h/mL | 1060 ng·h/mL | 1% | 16 mL/min/kg | 15 min | 21 µg/mL (≈ 43.5 µM) | CNC(=O)c1cccc(F)c1Nc1nc(Nc2ccc3c(c2)NC(=O)CCC3(C)C)ncc1Cl |
| – | – | – | – | 0% | – | – | – | CCN1C(=O)CCC(C)(C)c2ccc(Nc3ncc(Cl)c(Nc4c(F)cccc4C(=O)NC)n3)cc21 |
| – | 0.6 L/kg | 5850 ng·h/mL | 3460 ng·h/mL | 34% | 5 mL/min/kg | 21 min | 26 µg/mL (≈ 43.7 µM) | CNC(=O)c1cccc(F)c1Nc1nc(Nc2ccc3c(c2)NC(=O)[C@H](NC(=O)N2CCCC2)CC3(C)C)ncc1Cl |
| – | 0.6 L/kg | 5550 ng·h/mL | 3190 ng·h/mL | 35% | 5 mL/min/kg | – | – | CNC(=O)c1cccc(F)c1Nc1nc(Nc2ccc3c(c2)NC(=O)[C@@H](NC(=O)N2CCCC2)CC3(C)C)ncc1Cl |
| 8 µg/mL | 1.2 L/kg | 606 ng·h/mL | 1310 ng·h/mL | 9% | 16 mL/min/kg | – | – | CNC(=O)c1cccc(F)c1Nc1nc(Nc2ccc3c(c2)NC(=O)C(NC(=O)C(F)(F)F)CC3(C)C)ncc1Cl.O=C(O)C(F)(F)F (racemic) |
| > 120 µg/mL | 4.6 L/kg | – | 787 ng·h/mL | – | – | – | – | CNC(=O)c1cccc(F)c1Nc1nc(Nc2ccc3c(c2)NC(=O)C(N)CC3(C)C)ncc1Cl (racemic) |
| – | 3 L/kg | 61 ng·h/mL | 825 ng·h/mL | 1% | 32 mL/min/kg | – | – | CNC(=O)c1cccc(F)c1Nc1nc(Nc2ccc3c(c2)NC(=O)C(NC(=O)CN(C)C)CC3(C)C)ncc1Cl.O=C(O)C(F)(F)F (racemic) |
| – | 2 L/kg | 48 ng·h/mL | 654 ng·h/mL | 2% | 33 mL/min/kg | – | – | CNC(=O)c1cccc(F)c1Nc1nc(Nc2ccc3c(c2)NC(=O)C(NC(C)=O)CC3(C)C)ncc1Cl.O=C(O)C(F)(F)F (racemic) |
| – | 1.3 L/kg | 497 ng·h/mL | 846 ng·h/mL | 12% | 20 mL/min/kg | – | – | CNC(=O)c1cccc(F)c1Nc1nc(Nc2ccc3c(c2)NC(=O)C(NC(=O)COC)CC3(C)C)ncc1Cl.O=C(O)C(F)(F)F (racemic) |
| – | 1 L/kg | 987 ng·h/mL | 1200 ng·h/mL | 16% | 15 mL/min/kg | – | – | CNC(=O)c1cccc(F)c1Nc1nc(Nc2ccc3c(c2)NC(=O)C(NC(=O)OC)CC3(C)C)ncc1Cl.O=C(O)C(F)(F)F (racemic) |
| – | 0.8 L/kg | 2630 ng·h/mL | 3420 ng·h/mL | 15% | 6 mL/min/kg | – | – | CNC(=O)c1cccc(F)c1Nc1nc(Nc2ccc3c(c2)NC(=O)C(NC(=O)N2CCCC2)CC3(C)C)ncc1Cl.O=C(O)C(F)(F)F (racemic; form 1) |
| – | 0.8 L/kg | 4660 ng·h/mL | 2330 ng·h/mL | 40% | 8 mL/min/kg | – | – | CNC(=O)c1cccc(F)c1Nc1nc(Nc2ccc3c(c2)NC(=O)C(NC(=O)N2CCCC2)CC3(C)C)ncc1Cl (racemic; form 2) |
